Data reported in ChEMBL document CHEMBL1129044, “Potent, selective tetrahydro-beta-carboline antagonists of the serotonin 2B (5HT2B) contractile receptor in the rat stomach fundus” (J Med Chem, 1996).

What was measured:
[1] = target: 5-hydroxytryptamine receptor 2B (Rattus norvegicus) (UniProt P30994); assay: Binding affinity analysed for 5-HT 2B receptor in rat stomach fundus; assay type: tissue-based
Outline: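 Rat stomach fundus strips (5HT2B): isometric contraction recorded as grams of force. Control cumulative serotonin concentration–response curve, then 1 h incubation with a single antagonist concentration per tissue, then serotonin curve repeated. K_B = [B]/(dose ratio − 1), where dose ratio is agonist ED50 with antagonist over control ED50. Reported as −log K_B.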

[2] = target: T1, 5-hydroxytryptamine receptor 2A (Rattus norvegicus, UniProt P14842); assay: Binding affinity for 5-HT 2A in rat […]; assay type: tissue-based
T1 sequence (P14842 whole entry): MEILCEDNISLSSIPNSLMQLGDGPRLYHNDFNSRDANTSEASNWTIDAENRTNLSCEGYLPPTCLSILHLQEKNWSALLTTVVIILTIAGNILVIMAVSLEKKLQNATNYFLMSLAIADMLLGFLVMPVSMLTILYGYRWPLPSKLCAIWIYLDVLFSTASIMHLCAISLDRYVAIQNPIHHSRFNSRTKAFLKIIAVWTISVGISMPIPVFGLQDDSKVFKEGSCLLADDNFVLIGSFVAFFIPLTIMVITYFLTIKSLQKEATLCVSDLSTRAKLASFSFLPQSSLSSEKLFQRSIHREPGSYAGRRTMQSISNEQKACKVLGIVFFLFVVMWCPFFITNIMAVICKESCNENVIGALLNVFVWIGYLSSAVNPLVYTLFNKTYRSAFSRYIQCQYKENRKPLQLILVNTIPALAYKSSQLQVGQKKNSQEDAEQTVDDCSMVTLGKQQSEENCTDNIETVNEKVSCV

[3] = target: 5-hydroxytryptamine receptor 2A (Rattus norvegicus) (UniProt P14842)
5-hydroxytryptamine receptor 2A (Rattus norvegicus), sequence (P14842 whole entry): as above

[4] = target: 5-HT2C receptor (Mus musculus); assay: Binding affinity towards 5-HT 2C receptor of mouse
[5] = target: Serotonin receptor 2a and 2b (5HT2A and 5HT2B) (Rattus norvegicus) (UniProt P30994+P14842); assay: Relative binding to serotonin receptors 5-HT-2B and 5-HT-2A (Ratio of […] Ki); assay type: protein assay
Serotonin receptor 2a and 2b (5HT2A and 5HT2B) (Rattus norvegicus), sequence (P14842 whole entry, looked up): as the sequence (P14842 whole entry) above
Serotonin receptor 2a and 2b (5HT2A and 5HT2B) (Rattus norvegicus), sequence (P30994 whole entry, looked up): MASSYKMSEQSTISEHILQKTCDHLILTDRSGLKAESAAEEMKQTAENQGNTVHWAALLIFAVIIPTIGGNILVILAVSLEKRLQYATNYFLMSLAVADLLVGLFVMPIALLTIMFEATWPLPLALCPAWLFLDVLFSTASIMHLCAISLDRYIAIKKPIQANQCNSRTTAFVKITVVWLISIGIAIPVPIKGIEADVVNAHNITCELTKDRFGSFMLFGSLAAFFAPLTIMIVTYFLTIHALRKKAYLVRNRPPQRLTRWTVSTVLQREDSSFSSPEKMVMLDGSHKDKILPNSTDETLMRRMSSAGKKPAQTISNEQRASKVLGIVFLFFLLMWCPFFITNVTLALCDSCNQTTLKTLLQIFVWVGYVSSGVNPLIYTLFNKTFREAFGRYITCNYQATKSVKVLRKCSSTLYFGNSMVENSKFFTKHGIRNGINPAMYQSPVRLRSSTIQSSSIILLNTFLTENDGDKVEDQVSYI

[6] = species: Rattus norvegicus; assay: Relative binding to serotonin receptors 5-HT-2B to 5-HT2C (Ratio of […] Ki)
[7] = target: 5-hydroxytryptamine receptor 2A (Rattus norvegicus) (UniProt P14842); assay: Binding affinity analysed towards 5-HT 2A in rat jugular vein
Outline: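 Rat external jugular vein (5HT2A), cannulated in situ and kept in Krebs' bicarbonate buffer; isometric contraction recorded. Control cumulative serotonin curve, 1 h with one antagonist concentration per tissue, serotonin curve repeated. K_B = [B]/(dose ratio − 1) from the agonist ED50 shift. Expressed as −log K_B.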

[8] = target: 5-hydroxytryptamine receptor 2A (Rattus norvegicus) (UniProt P14842); remark: listed apart in the source
[9] = target: T1, 5-hydroxytryptamine receptor 2A; assay: Binding affinity analysed on 5-HT 2A in rat […].; assay type: tissue-based

5-hydroxytryptamine receptor 2B (Rattus norvegicus), sequence (P30994 whole entry): as the sequence (P30994 whole entry, looked up) above

SMILES	-Log KB [1]	other results
Cc1ccc2[nH]c3c(c2c1)CCN(C)C3Cc1cccc2ccccc12 (stereo unspecified)	7.52	
Cc1cc(NC(=O)Nc2ccc3c(ccn3C)c2)sn1	7.95	
COc1cc(CC2NCCc3c2[nH]c2ccc(C)cc32)cc([N+](=O)[O-])c1OC (stereo unspecified)	8.55	
c1ccc2c3c([nH]c2c1)CNCC3	< 5.52	
COc1ccc(CC2NCCc3c2[nH]c2ccccc32)c(Cl)c1OC (stereo unspecified)	9.27	
Clc1ccc2c(c1)C1CCNC(Cc3cccc4ccccc34)C1N2 (stereo unspecified)	9.16	
COc1ccc(CC2NCCc3c2[nH]c2ccc(OCc4ccccc4)cc32)cc1OC (stereo unspecified)	6.73	
c1ccc2c3c([nH]c2c1)[C@@H]1C[C@@H]2CCCC[C@H]2CN1CC3	7.26	
c1ccc2cc(CC3NCCc4c3[nH]c3ccccc43)ccc2c1 (stereo unspecified)	7.84	
COc1ccc(CC2NCCc3c2[nH]c2ccc(Cl)cc32)cc1OC (stereo unspecified)	8.36	
Cc1ccc(CC2NCCc3c2[nH]c2ccccc32)cc1 (stereo unspecified)	7.84	
COc1ccc(CC2NCCc3c2[nH]c2ccc(SC)cc32)cc1OC (stereo unspecified)	9.56	
COc1ccc(CC2NCCc3c2[nH]c2ccc(C(C)C)cc32)cc1OC (stereo unspecified)	8.5	
COc1ccc(CC2NCCc3c2[nH]c2ccc(C)cc32)cc1F (stereo unspecified)	9.42	
Brc1cccc2c1NC1C(Cc3cccc4ccccc34)NCCC21 (stereo unspecified)	9.1	
Cc1ccc2c(c1Br)NC1C(Cc3cccc4ccccc34)NCCC21 (stereo unspecified)	8.56	
COc1ccc(CC2NCCc3c2[nH]c2ccc(Br)cc32)cc1OC (stereo unspecified)	8.8	
COc1ccc(CC2NCCc3c2[nH]c2cc(C)cc(C)c32)cc1OC (stereo unspecified)	9.34	
COc1cccc(CC2NCCc3c2[nH]c2ccccc32)c1 (stereo unspecified)	8.04	
COc1ccc(CC2c3[nH]c4ccc(C)cc4c3CCN2C)c(Cl)c1OC (stereo unspecified)	8.4	
COc1ccc(CC2NCCc3c2[nH]c2ccc(C)cc32)c(Cl)c1OC (stereo unspecified)	9.8	Ki [2]: 19.5 nM; -Log KB [3]: 8.14
COc1ccc(CCC2NCCc3c2[nH]c2ccccc32)cc1OC (stereo unspecified)	7.07	
COc1cc(CC2NCCc3c2[nH]c2ccc(C)cc32)cc(I)c1OC (stereo unspecified)	8.12	
COc1ccc(CC2NCCc3c2[nH]c2ccc(C)cc32)c([N+](=O)[O-])c1OC (stereo unspecified)	9.16	
Clc1ccc(CC2NCCc3c2[nH]c2ccccc32)cc1Cl (stereo unspecified)	8.22	
CCCCc1ccc2[nH]c3c(c2c1)CCNC3Cc1ccc(OC)c(OC)c1 (stereo unspecified)	< 7.5	

SMILES	-Log KB [1]	other results
COc1ccc(CC2NCCc3c2[nH]c2ccc(F)cc32)cc1OC (stereo unspecified)	8.49	
COc1ccc(CC2NCCc3c2[nH]c2ccc(I)cc32)cc1OC (stereo unspecified)	9.52	
COc1ccc(CC2c3c(c4cc(C)ccc4n3C)CCN2C)c(Cl)c1OC (stereo unspecified)	< 7.52	
Cc1ccc2[nH]c3c(c2c1)CCNC3Cc1ccc(C)c(C)c1 (stereo unspecified)	9.06	
COc1ccc(CC2NCCc3c2[nH]c2ccc(C)cc32)c(Br)c1OC (stereo unspecified)	9.7	Ki [4]: 18.6 nM; Ratio [5]: 83.2; Ki [2]: 16.6 nM; Ratio [6]: 93.3
CCOc1ccc(CC2NCCc3c2[nH]c2ccccc32)cc1OCC (stereo unspecified)	8.57	
COc1ccc(CC2NCCc3c2[nH]c2c(F)cc(F)cc32)cc1OC (stereo unspecified)	9.6	
COc1ccc(CC2NCCc3c2[nH]c2ccccc32)cc1OC (stereo unspecified)	9.17	-Log KB [7]: 7.43; Ki [4]: 126 nM; Ratio [5]: 97.7; Ki [2]: 66.1 nM; Ratio [6]: 186
CCCc1ccc2[nH]c3c(c2c1)CCNC3Cc1ccc(OC)c(OC)c1 (stereo unspecified)	8.64	
COc1cc(CC2NCCc3c2[nH]c2ccccc32)cc(OC)c1OC (stereo unspecified)	8.1	
COc1ccc(CC2NCCc3c2[nH]c2c(Br)cc(C)cc32)cc1OC (stereo unspecified)	8.92	
COc1ccc(CC2NCCc3c2[nH]c2ccc(C)cc32)cc1OC (stereo unspecified)		Ki [2]: 22.4 nM
CCc1ccc2[nH]c3c(c2c1)CCNC3Cc1ccc(OC)c(OC)c1 (stereo unspecified)	9.46	
COc1cccc2c1NC1C(Cc3cccc4ccccc34)NCCC21 (stereo unspecified)	9.72	
c1ccc2c(CC3NCCc4c3[nH]c3ccccc43)cccc2c1 (stereo unspecified)	9.35	
COc1ccc(CC2NCCc3c2[nH]c2ccc(C)cc32)cc1O (stereo unspecified)	9.23	
Cc1ccc2[nH]c3c(c2c1)CCNC3Cc1ccc(F)c(F)c1 (stereo unspecified)	8.47	
COc1ccc(CC2NCCc3c2[nH]c2ccc(C4CCCCC4)cc32)cc1OC (stereo unspecified)	< 7.5	
COc1ccc(CC2(C)NCCc3c2[nH]c2ccc(C)cc32)cc1OC (stereo unspecified)	< 7.52	
COc1ccc(CC2NCCc3c2[nH]c2ccc(C)c(F)c32)cc1OC (stereo unspecified)	9.3	
COc1ccc(OC)c(CC2NCCc3c2[nH]c2ccccc32)c1 (stereo unspecified)	7.75	
Cc1cc(Br)c2c(c1)C1CCNC(Cc3cccc4ccccc34)C1N2 (stereo unspecified)	8.82	
COc1ccc2c3c([nH]c2c1)C(Cc1ccc(OC)c(OC)c1)NCC3 (stereo unspecified)	7.31	
COc1ccc(CC2NCCc3c2[nH]c2c(C)cc(C)cc32)cc1OC (stereo unspecified)	9.61	
Cc1ccc2[nH]c3c(c2c1)CCNC3Cc1cccc(C(F)(F)F)c1 (stereo unspecified)	8.91	
COc1ccc(CC2NCCc3c2[nH]c2cc(C)c(C)cc32)cc1OC (stereo unspecified)	9.71	Ki [2]: 4.68 nM

SMILES	-Log KB [1]	other results
COc1ccc(CC2NCCc3c2[nH]c2ccccc32)cc1 (stereo unspecified)	8.09	
COC(=O)[C@@H]1[C@H]2C[C@H]3c4[nH]c5ccccc5c4CCN3C[C@@H]2CC[C@@H]1O	6.92	-Log KB [8]: 6.37
c1ccc(CC2NCCc3c2[nH]c2ccccc32)cc1 (stereo unspecified)	7.61	
COc1ccc(C2NCCc3c2[nH]c2ccccc32)cc1OC (stereo unspecified)	< 6.53	
CCc1ccc2c(c1)C1CCNC(Cc3cccc4ccccc34)C1N2 (stereo unspecified)	9.65	
COC1=CC=C(CC2NCCc3c2n(C)c2ccc(C)cc32)CC1OC (stereo unspecified)	< 7.52	
Cc1ccc2[nH]c3c(c2c1)CCNC3Cc1cc(F)cc(F)c1 (stereo unspecified)	9.05	
Cc1ccc2[nH]c3c(c2c1)CCNC3CC1CCCCC1 (stereo unspecified)	8.32	
COc1ccc(CC2NCCc3c2[nH]c2c(Br)c(C)ccc32)cc1OC (stereo unspecified)	9.02	Ki [4]: 2.04 nM; Ratio [5]: 3.09; Ki [2]: 2.95 nM; Ratio [6]: 2.14
COc1ccc(CC2NCCc3c2[nH]c2c3ccc3ccccc32)cc1OC (stereo unspecified)	9.22	
COc1cc(CC2NCCc3c2[nH]c2ccc(C)cc32)cc(N)c1OC (stereo unspecified)	8.89	
Cn1ccc2cc(NC(=O)Nc3cccnc3)ccc21	7.4	Ratio [5]: > 158; Ki [2]: > 6310 nM; Ratio [6]: 3.5
COc1cc2c(cc1OC)CN1CCc3c([nH]c4ccccc34)[C@@H]1C2	< 6.52	
O=C(O)c1ccc2c(c1)C1CCNC(Cc3cccc4ccccc34)C1N2 (stereo unspecified)	< 7.5	
COc1ccc(CC2NCC(C)c3c2[nH]c2c(C)cccc32)cc1OC (stereo unspecified)	9.29	
COc1ccc(CC2NCCc3c2[nH]c2ccc(-c4ccccc4)cc32)cc1OC (stereo unspecified)	< 7	
COc1ccc(CC2NCCc3c2[nH]c2c(C)cccc32)cc1OC (stereo unspecified)	9	
Cn1ccc2cc3c(cc21)CCN3C(=O)Nc1cccnc1	8.48	
CN1CC[C@@H]2CN3CCc4cccc(c43)[C@@H]2C1	7.34	Ki [9]: 631 nM
COc1ccc(CC2NCCc3c2[nH]c2ccc(C)cc32)c(N)c1OC (stereo unspecified)	9.02	
COc1ccc(CC2NCCc3c2[nH]c2c(C)c(C)ccc32)cc1OC (stereo unspecified)	10.1	Ki [4]: 7.76 nM; Ratio [5]: 115; Ki [2]: 8.71 nM; Ratio [6]: 102
COc1ccc(CN2CCc3c([nH]c4ccccc34)C2)cc1OC	< 5.52	
COc1ccc2[nH]c3c(c2c1)CCNC3Cc1ccc(OC)c(OC)c1 (stereo unspecified)	8.48	
c1ccc2c3c([nH]c2c1)C(Cc1ccc2c(c1)OCO2)NCC3 (stereo unspecified)	8.4	
